This passage reports Plasma GH release and Potency results from ChEMBL document CHEMBL1123585, “Differential effects of N-terminal modifications on the biological potencies of growth hormone releasing factor analogues with varying chain lengths” (1987).

Assay [1] addresses T1, Growth hormone-releasing hormone receptor (Rattus norvegicus) (UniProt Q02644).
T1 sequence (whole entry): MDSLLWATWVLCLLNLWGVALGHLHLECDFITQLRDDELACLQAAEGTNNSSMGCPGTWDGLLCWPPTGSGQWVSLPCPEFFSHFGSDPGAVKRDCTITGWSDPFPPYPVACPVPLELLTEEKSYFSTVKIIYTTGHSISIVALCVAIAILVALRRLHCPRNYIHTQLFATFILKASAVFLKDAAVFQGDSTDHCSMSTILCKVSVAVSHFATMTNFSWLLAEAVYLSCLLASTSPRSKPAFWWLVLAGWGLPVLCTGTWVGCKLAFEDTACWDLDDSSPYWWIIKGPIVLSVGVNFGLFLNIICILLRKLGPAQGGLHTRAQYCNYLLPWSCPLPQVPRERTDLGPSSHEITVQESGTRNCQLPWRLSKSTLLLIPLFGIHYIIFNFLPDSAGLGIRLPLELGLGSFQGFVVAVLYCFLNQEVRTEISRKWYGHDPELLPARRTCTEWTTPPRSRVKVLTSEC
Briefly: Effect on growth hormone release(GRF) was determined in nembutal-anesthetized rat, at dose of 10 ug/100 g body weight. Type of assay: functional. In a few lines:
(§1)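 Male Charles River rats (175-275 g), anesthetized with sodium pentobarbital 6 mg/100 g body weight. Six to nine per group. Peptide or saline given subcutaneously in 0.5 mL, 30 min after anesthetic. Jugular vein blood taken 15 min post-injection. Plasma GH measured by radioimmunoassay and reported as ng/mL, mean ± SEM.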

Assay [2] concerns the target T1, Growth hormone-releasing hormone receptor (Rattus norvegicus). Description: Effect on growth hormone release(GRF) was determined in nembutal-anesthetized rat, at dose of 100 ug/100 g body weight. Type of assay: functional. A digest of the protocol:
as §1

Assay [3] has the same target. Briefly: Tested for the potency of growth hormone (GRF) on subcutaneous administration in anesthetized male Charles River rats. The assay is classed as functional, organism-based. A digest of the protocol: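 Pentobarbital-anesthetized male rats (175-275 g), six to nine per group, received two subcutaneous doses of analogue or of reference GRF(1-29)NH2, in 0.5 mL, 30 min after anesthesia. Plasma GH measured by RIA 15 min later. Potency with 95% confidence limits calculated from a four-point assay design by the Pugsley method.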

Assay [4] has the same target. Description: In vitro rat pituitary cell growth hormone response was obtained. Type of assay: functional, cell-based. The settings on record: Pituitary gland cell.
Assay [5] is filed under the species Rattus norvegicus. Briefly: In vitro rat pituitary cell growth hormone response to the compound was obtained. The assay is classed as functional, Pituitary gland cell.
Assay [6] relates to Rattus norvegicus. Description: Effect on growth hormone release(GRF) was determined in nembutal-anesthetized rat, at dose of 20 ug/100 g body weight. The assay is classed as functional, organism-based. A digest of the protocol: as §1
In assay [7] the test system is Rattus norvegicus. Description: Effect on growth hormone release(GRF) was determined in nembutal-anesthetized rat, at dose of 50 ug/100 g body weight. Type of assay: functional, organism-based. In a few lines: as §1

Values joined by “and” are separate entries in the source; they are usually repeats but may differ in a detail not shown here. Identical values can stand only once.

For the compound `CC[C@H](C)[C@H](NC(=O)[C@H](C)NC(=O)[C@@H](CC(=O)O)NC(=O)[C@H](C)NC(=O)[C@@H](N)Cc1ccc(O)cc1)C(=O)N[C@@H](Cc1ccccc1)C(=O)N[C@H](C(=O)N[C@H](CC(N)=O)C(=O)N[C@@H](CO)C(=O)N[C@@H](Cc1ccc(O)cc1)C(=O)N[C@@H](CCCN=C(N)N)C(=O)N[C@@H](CCCCN)C(=O)N[C@H](C(=O)N[C@@H](CC(C)C)C(=O)NCC(=O)N[C@@H](CCC(N)=O)C(=O)N[C@@H](CC(C)C)C(=O)N[C@@H](CO)C(=O)N[C@@H](C)C(=O)N[C@@H](CCCN=C(N)N)C(=O)N[C@@H](CCCCN)C(=O)N[C@@H](CC(C)C)C(N)=O)C(C)C)[C@@H](C)O`, the Plasma GH release in assay [1] worked out at 498 ng/mL; in assay [2] it was 401 ng/mL. The Potency in assay [3] was less than 5%.

For `CC[C@H](C)[C@H](NC(=O)[C@H](C)NC(=O)[C@H](CC(=O)O)NC(=O)[C@@H](C)N(C)C(=O)[C@@H](N)Cc1ccc(O)cc1)C(=O)N[C@@H](Cc1ccccc1)C(=O)N[C@H](C(=O)N[C@H](CC(N)=O)C(=O)N[C@@H](CO)C(=O)N[C@@H](Cc1ccc(O)cc1)C(=O)N[C@@H](CCCN=C(N)N)C(=O)N[C@@H](CCCCN)C(=O)N[C@H](C(=O)N[C@@H](CC(C)C)C(=O)NCC(=O)N[C@@H](CCC(N)=O)C(=O)N[C@@H](CC(C)C)C(=O)N[C@@H](CO)C(=O)N[C@@H](C)C(=O)N[C@@H](CCCN=C(N)N)C(=O)N[C@@H](CCCCN)C(=O)N[C@@H](CC(C)C)C(N)=O)C(C)C)[C@@H](C)O`, the Plasma GH release in assay [1] amounted to 512 ng/mL; in assay [2] it was 385 ng/mL. The Potency in assay [3] was less than 5%.

With `CC[C@H](C)[C@H](NC(=O)[C@H](C)NC(=O)[C@H](CC(=O)O)NC(=O)[C@H](C)NC(=O)[C@@H](N)Cc1ccc(O)cc1)C(=O)N[C@@H](Cc1ccccc1)C(=O)N[C@H](C(=O)N[C@@H](CC(N)=O)C(=O)N[C@@H](CO)C(=O)N[C@@H](Cc1ccc(O)cc1)C(=O)N[C@@H](CCCN=C(N)N)C(=O)N[C@@H](CCCCN)C(=O)N[C@H](C(=O)N[C@@H](CC(C)C)C(=O)NCC(=O)N[C@@H](CCC(N)=O)C(=O)N[C@@H](CC(C)C)C(=O)N[C@@H](CO)C(=O)N[C@@H](C)C(=O)N[C@@H](CCCN=C(N)N)C(=O)N[C@@H](CCCCN)C(=O)N[C@@H](CC(C)C)C(=O)N[C@@H](CC(C)C)C(=O)N[C@@H](CCC(N)=O)C(N)=O)C(C)C)[C@@H](C)O`, the Potency is 0.008% in assay [4] and less than 1% in assay [3].

With `CC[C@H](C)[C@H](NC(=O)[C@H](C)NC(=O)[C@H](CC(=O)O)NC(=O)[C@@H](C)NC(=O)[C@@H](N)Cc1ccc(O)cc1)C(=O)N[C@@H](Cc1ccccc1)C(=O)N[C@H](C(=O)N[C@H](CC(N)=O)C(=O)N[C@@H](CO)C(=O)N[C@@H](Cc1ccc(O)cc1)C(=O)N[C@@H](CCCN=C(N)N)C(=O)N[C@@H](CCCCN)C(=O)N[C@H](C(=O)N[C@@H](CC(C)C)C(=O)NCC(=O)N[C@@H](CCC(N)=O)C(=O)N[C@@H](CC(C)C)C(=O)N[C@@H](CO)C(=O)N[C@@H](C)C(=O)N[C@@H](CCCN=C(N)N)C(=O)N[C@@H](CCCCN)C(=O)N[C@@H](CC(C)C)C(N)=O)C(C)C)[C@@H](C)O`, the Plasma GH release in assay [1] was 417 ng/mL and 305 ng/mL. The Potency in assay [3] was less than 5%.

On to `CC[C@H](C)[C@H](NC(=O)[C@H](C)NC(=O)[C@H](CC(=O)O)NC(=O)[C@H](C)NC(=O)[C@H](Cc1ccc(O)cc1)NC(C)=O)C(=O)N[C@@H](Cc1ccccc1)C(=O)N[C@H](C(=O)N[C@@H](CC(N)=O)C(=O)N[C@@H](CO)C(=O)N[C@@H](Cc1ccc(O)cc1)C(=O)N[C@@H](CCCN=C(N)N)C(=O)N[C@@H](CCCCN)C(=O)N[C@H](C(=O)N[C@@H](CC(C)C)C(=O)NCC(=O)N[C@@H](CCC(N)=O)C(=O)N[C@@H](CC(C)C)C(=O)N[C@@H](CO)C(=O)N[C@@H](C)C(=O)N[C@@H](CCCN=C(N)N)C(=O)N[C@@H](CCCCN)C(=O)N[C@@H](CC(C)C)C(=O)N[C@@H](CC(C)C)C(=O)N[C@@H](CCC(N)=O)C(=O)N[C@@H](CC(=O)O)C(=O)N[C@H](C(=O)N[C@@H](CCSC)C(=O)N[C@@H](CO)C(=O)N[C@@H](CCCN=C(N)N)C(N)=O)[C@@H](C)CC)C(C)C)[C@@H](C)O`, for which the Potency was 240% in the assay listed under Rattus norvegicus [5] and 1200% in assay [3].

`CC[C@H](C)[C@H](NC(=O)[C@H](C)NC(=O)[C@H](CC(=O)O)NC(=O)[C@H](C)NC(=O)[C@@H](N)Cc1ccc(O)cc1)C(=O)N[C@@H](Cc1ccccc1)C(=O)N[C@H](C(=O)N[C@H](CC(N)=O)C(=O)N[C@@H](CO)C(=O)N[C@@H](Cc1ccc(O)cc1)C(=O)N[C@@H](CCCN=C(N)N)C(=O)N[C@@H](CCCCN)C(=O)N[C@H](C(=O)N[C@@H](CC(C)C)C(=O)NCC(=O)N[C@@H](CCC(N)=O)C(=O)N[C@@H](CC(C)C)C(=O)N[C@@H](CO)C(=O)N[C@@H](C)C(=O)N[C@@H](CCCN=C(N)N)C(=O)N[C@@H](CCCCN)C(=O)N[C@@H](CC(C)C)C(=O)N[C@@H](CC(C)C)C(=O)N[C@@H](CCC(N)=O)C(=O)N[C@@H](CC(=O)O)C(=O)N[C@H](C(=O)N[C@@H](CC(C)C)C(N)=O)[C@@H](C)CC)C(C)C)[C@@H](C)O`: the values for the Potency in assay [4] and in assay [3] were 25% and 53%, respectively. Also, the Plasma GH release in the assay on Rattus norvegicus [6] turned out to be 1550 ng/mL; in the assay with Rattus norvegicus [7], 2370 ng/mL.

With Ac-YADAIFTNSYRKVLGQLSARKLLQ-NH2, the Plasma GH release in assay [1] stood at 396 ng/mL; in assay [2], 664 ng/mL. Moreover, in assay [3], the Potency was less than 5%.

In assay [3], `CC[C@H](C)[C@H](NC(=O)[C@H](C)NC(=O)[C@H](CC(=O)O)NC(=O)[C@H](C)NC(=O)[C@@H](N)Cc1ccc(O)cc1)C(=O)N[C@@H](Cc1ccccc1)C(=O)N[C@H](C(=O)N[C@H](CC(N)=O)C(=O)N[C@@H](CO)C(=O)N[C@@H](Cc1ccc(O)cc1)C(=O)N[C@@H](CCCN=C(N)N)C(=O)N[C@@H](CCCCN)C(=O)N[C@H](C(=O)N[C@@H](CC(C)C)C(=O)NCC(=O)N[C@@H](CCC(N)=O)C(=O)N[C@@H](CC(C)C)C(=O)N[C@@H](CO)C(=O)N[C@@H](C)C(=O)N[C@@H](CCCN=C(N)N)C(=O)N[C@@H](CCCCN)C(=O)N[C@@H](CC(C)C)C(=O)N[C@@H](CC(C)C)C(=O)N[C@@H](CCC(N)=O)C(=O)N[C@@H](CC(=O)O)C(=O)N[C@H](C(=O)N[C@@H](CCSC)C(=O)N[C@@H](CO)C(=O)N[C@@H](CCCN=C(N)N)C(N)=O)[C@@H](C)CC)C(C)C)[C@@H](C)O` showed a Potency of 220%.

On to `CC[C@H](C)[C@H](NC(=O)C(CC(=O)O)NC(=O)[C@H](CCC(N)=O)NC(=O)[C@H](CC(C)C)NC(=O)[C@H](CC(C)C)NC(=O)[C@H](CCCCN)NC(=O)[C@H](CCCN=C(N)N)NC(=O)[C@H](C)NC(=O)[C@H](CO)NC(=O)[C@H](CC(C)C)NC(=O)[C@H](CCC(N)=O)NC(=O)CNC(=O)[C@H](CC(C)C)NC(=O)[C@@H](NC(=O)[C@H](CCCCN)NC(=O)[C@H](CCCN=C(N)N)NC(=O)[C@H](Cc1ccc(O)cc1)NC(=O)[C@H](CO)NC(=O)[C@H](CC(N)=O)NC(=O)[C@@H](NC(=O)[C@H](Cc1ccccc1)NC(=O)[C@@H](NC(=O)[C@H](C)NC(=O)C(CC(=O)O)NC(=O)[C@@H](C)NC(=O)[C@@H](N)Cc1ccc(O)cc1)[C@@H](C)CC)[C@@H](C)O)C(C)C)C(=O)N[C@@H](CCSC)C(=O)N[C@@H](CO)C(=O)N[C@@H](CCCN=C(N)N)C(N)=O` (stereo in doubt), for which the Potency in the assay listed under Rattus norvegicus [5] is 150%; in assay [3] it was 670%.

As to `CC[C@H](C)[C@H](NC(=O)[C@H](C)NC(=O)[C@@H](CC(=O)O)NC(=O)[C@@H](C)NC(=O)[C@@H](N)Cc1ccc(O)cc1)C(=O)N[C@@H](Cc1ccccc1)C(=O)N[C@H](C(=O)N[C@H](CC(N)=O)C(=O)N[C@@H](CO)C(=O)N[C@@H](Cc1ccc(O)cc1)C(=O)N[C@@H](CCCN=C(N)N)C(=O)N[C@@H](CCCCN)C(=O)N[C@H](C(=O)N[C@@H](CC(C)C)C(=O)NCC(=O)N[C@@H](CCC(N)=O)C(=O)N[C@@H](CC(C)C)C(=O)N[C@@H](CO)C(=O)N[C@@H](C)C(=O)N[C@@H](CCCN=C(N)N)C(=O)N[C@@H](CCCCN)C(=O)N[C@@H](CC(C)C)C(N)=O)C(C)C)[C@@H](C)O`, the Plasma GH release was found to be 314 ng/mL in assay [1] and 340 ng/mL in assay [2]. The Potency in assay [3] was less than 5%.

For Ac-HADAIFTNSYRKVLGQLSARKLLQ-NH2, the Plasma GH release in assay [1] amounted to 358 ng/mL; in assay [2], 719 ng/mL. Also, the Potency in assay [3] was less than 5%.

For the compound Ac-YADAIFTNSYRKVLGQLSARKLLQDIL-NH2, the Plasma GH release with Rattus norvegicus [6] was determined as 1270 ng/mL; in the assay on Rattus norvegicus [7], 2730 ng/mL. The same compound gave a Potency in assay [3] of 54%.
